Laboratory results: ChEMBL document CHEMBL1155825, “Potent and selective antiplasmodial activity of the cyanobacterial alkaloid nostocarboline and its dimers” (Bioorg Med Chem Lett, 2008)

What was measured:
[1] = system: L6; test: Cytotoxicity against rat L6 cells; assay type: cell-based
In short: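 Cytotoxicity was measured on rat skeletal myoblast L6 cells, with the IC50 as read-out.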

[2] = Selectivity index, ratio of IC50 for rat L6 cells to IC50 for Plasmodium falciparum K1; assay type: toxicity, cell-based; conditions: rat L6 cells (cytotoxicity) versus Plasmodium falciparum K1, read-out: Ratio IC50
[3] = system: Trypanosoma cruzi; test: Antiparasitic activity against Trypanosoma cruzi Tulahuen C2C4; assay type: functional, organism-based
[4] = system: Plasmodium falciparum; test: Antiparasitic activity against Plasmodium falciparum K1; assay type: functional, organism-based
[5] = system: Trypanosoma brucei rhodesiense; test: Antiparasitic activity against Trypanosoma brucei rhodesiense STIB900; assay type: functional, organism-based
[6] = system: Leishmania donovani; test: Antiparasitic activity against Leishmania donovani […]; assay type: functional, organism-based
In short: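 Leishmania donovani MHOM-ET-67/L82 tested as axenic amastigotes; IC50 determined.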

Compound	IC50 [1]	selectivity ratio [2]	IC50 [3]	IC50 [4]	IC50 [5]	IC50 [6]
Clc1ccc2[nH]c3c[n+](Cc4cccc(C[n+]5ccc6c(c5)[nH]c5ccc(Cl)cc56)c4)ccc3c2c1	3.8 µM	32	5.9 µM	0.121 µM	1.2 µM	0.2 µM
Clc1ccc2[nH]c3c[n+](CCOCC[n+]4ccc5c(c4)[nH]c4ccc(Cl)cc45)ccc3c2c1	47.9 µM	2620	51.1 µM	0.018 µM	1.2 µM	8.6 µM
Clc1ccc2[nH]c3c[n+](CCCCCC[n+]4ccc5c(c4)[nH]c4ccc(Cl)cc45)ccc3c2c1	36.2 µM	1810	36.2 µM	0.02 µM	1.2 µM	6.6 µM
Clc1ccc2[nH]c3c[n+](C/C=C\C[n+]4ccc5c(c4)[nH]c4ccc(Cl)cc45)ccc3c2c1	61.1 µM	540	> 56.6 µM	0.113 µM	1.1 µM	9.6 µM
Clc1ccc2[nH]c3c[n+](Cc4ccc(-c5ccc(C[n+]6ccc7c(c6)[nH]c6ccc(Cl)cc67)cc5)cc4)ccc3c2c1	23 µM	408	> 45.7 µM	0.056 µM	2.5 µM	68.4 µM
Clc1ccc2[nH]c3c[n+](CCCCCCCCCC[n+]4ccc5c(c4)[nH]c4ccc(Cl)cc45)ccc3c2c1	8.2 µM	575	36.6 µM	0.014 µM	1.1 µM	0.9 µM
Clc1ccc2[nH]c3c[n+](CCCCCCCC[n+]4ccc5c(c4)[nH]c4ccc(Cl)cc45)ccc3c2c1	7.5 µM	423	31.4 µM	0.018 µM	0.9 µM	2.3 µM
Clc1ccc2[nH]c3c[n+](Cc4ccc(C[n+]5ccc6c(c5)[nH]c5ccc(Cl)cc56)cc4)ccc3c2c1	17.4 µM	78	> 51.7 µM	0.223 µM	1 µM	19.9 µM
O=C(O)c1cn(C2CC2)c2cc(N3CCN(Cc4ccc(C[n+]5ccc6c(c5)[nH]c5ccc(Cl)cc56)cc4)CC3)c(F)cc2c1=O	121 µM		> 44.6 µM	> 7.4 µM	92.5 µM	61.6 µM
Clc1ccc2[nH]c3c[n+](CCCCCCCCCCCC[n+]4ccc5c(c4)[nH]c4ccc(Cl)cc45)ccc3c2c1	4.3 µM	186	10 µM	0.023 µM	1.2 µM	0.6 µM
C[n+]1ccc2c(c1)[nH]c1ccc(Cl)cc12 [NOSTOCARBOLINE]	121 µM	622	> 87.1 µM	0.194 µM	70.5 µM	34.3 µM
Clc1ccc2[nH]c3c[n+](CC#CC[n+]4ccc5c(c4)[nH]c4ccc(Cl)cc45)ccc3c2c1	28.5 µM	39	10.6 µM	0.738 µM	6.4 µM	34.7 µM
